# Assay results as given in ChEMBL document CHEMBL5247578, “Effective synthesis of benzimidazoles-imidazo[1,2-a]pyrazine conjugates: A comparative study of mono-and bis-benzimidazoles for antitumor activity” (Eur J Med Chem, 2019).
# Columns and labels:
# HL-60 [1] = assay: Antiproliferative activity against human HL-60 cells assessed as cell growth at 0.0000001 M incubated for 48 hrs by SRB assay relative to control; format: functional; conditions: dose 100 nM, read-out: Activity
# Procedure, shortened: (§1)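 NCI-60 five-dose screen (10^-4 to 10^-8 M). Cells grown in RPMI 1640 with 5% FBS and 2 mM L-glutamine, plated at 5,000-40,000 cells/well and preincubated 24 h. Drug given from DMSO stock, then 48 h at 37 °C, 5% CO2. For adherent lines, cells fixed with cold TCA, SRB-stained and read at 515 nm. Percent growth taken against time-zero and untreated control.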
# NCI-H460 [2] = assay: Antiproliferative activity against human NCI-H460 cells assessed as cell growth at 0.0001 M incubated for 48 hrs by SRB assay relative to control; format: functional; conditions: read-out: Activity
# T47D = assay: Antiproliferative activity against human T47D cells assessed as cell growth at 0.0000001 M incubated for 48 hrs by SRB assay relative to control; format: functional; conditions: dose 100 nM, read-out: Activity
# NCI-H322M = assay: Antiproliferative activity against human NCI-H322M cells assessed as cell growth at 0.0001 M incubated for 48 hrs by SRB assay relative to control; format: functional; conditions: read-out: Activity
# M14 = assay: Antiproliferative activity against human M14 cells assessed as cell growth at 0.0001 M incubated for 48 hrs by SRB assay relative to control; format: functional; conditions: read-out: Activity
# KM12 = assay: Antiproliferative activity against human KM12 cells assessed as cell growth at 0.00001 M incubated for 48 hrs by SRB assay relative to control; format: functional; conditions: read-out: Activity
# OVCAR-4 [3] = assay: Antiproliferative activity against human OVCAR-4 cells assessed as cell growth inhibition by measuring lethal concentration incubated for 48 hrs by sulforhodamine B assay; format: functional; conditions: read-out: LC50 (the source's name)
# HT-29 = assay: Growth inhibition against human HT-29 cells incubated for 48 hrs by sulforhodamine B assay; format: functional
# OVCAR-3 = assay: Antiproliferative activity against human OVCAR-3 cells assessed as cell growth at 0.0001 M incubated for 48 hrs by SRB assay relative to control; format: functional; conditions: read-out: Activity
# OVCAR-4 [4] = assay: Growth inhibition against human OVCAR-4 cells assessed as total growth inhibitory concentration incubated for 48 hrs by sulforhodamine B assay; format: functional
# HOP-62 = assay: Antiproliferative activity against human HOP-62 cells assessed as cell growth inhibition by measuring lethal concentration incubated for 48 hrs by sulforhodamine B assay; format: functional; conditions: read-out: LC50 (the source's name)
# SNB-75 = assay: Antiproliferative activity against human SNB-75 cells assessed as cell growth at 0.0000001 M incubated for 48 hrs by SRB assay relative to control; format: functional; conditions: dose 100 nM, read-out: Activity
# BT-549 = assay: Growth inhibition against human BT-549 cells assessed as total growth inhibitory concentration incubated for 48 hrs by sulforhodamine B assay; format: functional
# MDA-MB-468 [5] = assay: Antiproliferative activity against human MDA-MB-468 cells assessed as cell growth inhibition by measuring lethal concentration incubated for 48 hrs by sulforhodamine B assay; format: functional; conditions: read-out: LC50 (the source's name)
# Malme-3M = assay: Antiproliferative activity against human Malme-3M cells assessed as cell growth at 0.00001 M incubated for 48 hrs by SRB assay relative to control; format: functional; conditions: read-out: Activity
# Calf thymus DNA [6] = assay: Binding affinity to calf thymus DNA assessed as intercalation by measuring hypochromic shift at 20 uM by UV-vis spectrophotometric method relative to control; format: nucleic-acid assay; conditions: Bos taurus
# MDA-MB-468 [7] = assay: Antiproliferative activity against human MDA-MB-468 cells assessed as cell growth at 0.00000001 M incubated for 48 hrs by SRB assay relative to control; format: functional; conditions: dose 10 nM, read-out: Activity
# MDA-MB-435 = assay: Growth inhibition against human MDA-MB-435 cells incubated for 48 hrs by sulforhodamine B assay; format: functional
# NCI-H460 [8] = assay: Growth inhibition against human NCI-H460 cells assessed as total growth inhibitory concentration incubated for 48 hrs by sulforhodamine B assay; format: functional
# OVCAR-5 = assay: Antiproliferative activity against human OVCAR-5 cells assessed as cell growth at 0.0000001 M incubated for 48 hrs by SRB assay relative to control; format: functional; conditions: dose 100 nM, read-out: Activity
# IGROV-1 [9] = assay: Antiproliferative activity against human IGROV-1 cells assessed as cell growth at 0.000001 M incubated for 48 hrs by SRB assay relative to control; format: functional; conditions: read-out: Activity
# SN12C = assay: Antiproliferative activity against human SN12C cells assessed as cell growth at 0.0000001 M incubated for 48 hrs by SRB assay relative to control; format: functional; conditions: dose 100 nM, read-out: Activity
# EKVX = assay: Antiproliferative activity against human EKVX cells assessed as cell growth inhibition by measuring lethal concentration incubated for 48 hrs by sulforhodamine B assay; format: functional; conditions: read-out: LC50 (the source's name)
# HCC 2998 = assay: Growth inhibition against human HCC 2998 cells incubated for 48 hrs by sulforhodamine B assay; format: functional
# SK-MEL-5 = assay: Antiproliferative activity against human SK-MEL-5 cells assessed as cell growth at 0.00000001 M incubated for 48 hrs by SRB assay relative to control; format: functional; conditions: dose 10 nM, read-out: Activity
# 786-0 [10] = assay: Antiproliferative activity against human 786-0 cells assessed as cell growth at 0.00001 M incubated for 48 hrs by SRB assay relative to control; format: functional; conditions: read-out: Activity
# Procedure, shortened: (§2)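 NCI-60 five-dose screen over 10^-4–10^-8 M (10-fold dilutions). Cells grown in RPMI 1640 with 5% FBS and 2 mM L-glutamine, seeded at 5,000–40,000 cells/well and preincubated 24 h. Drug from DMSO stock, 48 h at 37 °C, 5% CO2. Adherent cells TCA-fixed and stained with 0.4% SRB; A515 read. Percent growth = (Ti−Tz)/(C−Tz)×100, or (Ti−Tz)/Tz×100 when Ti<Tz.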
# SR = assay: Antiproliferative activity against human SR cells assessed as cell growth inhibition by measuring lethal concentration incubated for 48 hrs by sulforhodamine B assay; format: functional; conditions: read-out: LC50 (the source's name)
# Procedure, shortened: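 NCI-60 five-dose screen (10^-4 to 10^-8 M, 10-fold dilutions; DMSO stocks). Cells in RPMI 1640 with 5% FBS and 2 mM L-glutamine, preincubated 24 h, then exposed 48 h at 37 °C, 5% CO2. Fixed with cold TCA, stained with 0.4% SRB, absorbance read at 515 nm. Time-zero plates used as reference. LC50 taken from [(Ti-Tz)/Tz]×100 […].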
# SK-OV-3 = assay: Antiproliferative activity against human SK-OV-3 cells assessed as cell growth at 0.000001 M incubated for 48 hrs by SRB assay relative to control; format: functional; conditions: read-out: Activity
# IGROV-1 [11] = assay: Antiproliferative activity against human IGROV-1 cells assessed as cell growth at 0.00001 M incubated for 48 hrs by SRB assay relative to control; format: functional; conditions: read-out: Activity
# PC-3 = assay: Antiproliferative activity against human PC-3 cells assessed as cell growth at 0.00001 M incubated for 48 hrs by SRB assay relative to control; format: functional; conditions: read-out: Activity
# 786-0 [12] = assay: Antiproliferative activity against human 786-0 cells assessed as cell growth at 0.00000001 M incubated for 48 hrs by SRB assay relative to control; format: functional; conditions: dose 10 nM, read-out: Activity; procedure, shortened: as §2
# HL-60 [13] = assay: Antiproliferative activity against human HL-60 cells assessed as cell growth at 0.00000001 M incubated for 48 hrs by SRB assay relative to control; format: functional; conditions: dose 10 nM, read-out: Activity; procedure, shortened: as §1
# Calf thymus DNA [14] = assay: Binding affinity to calf thymus DNA assessed as fluorescence quenching intensity at 5 uM at temperature of 298 K by fluorescence spectroscopic method relative to control; format: nucleic-acid assay; conditions: Bos taurus
SMILES,growth at 0.1 µM (HL-60 [1]) [%],growth at 100 µM (NCI-H460 [2]) [%],growth at 0.1 µM (T47D) [%],growth at 100 µM (NCI-H322M) [%],growth at 100 µM (M14) [%],growth at 10 µM (KM12) [%],CC50 (OVCAR-4 [3]) [µM],GI50 (HT-29) [µM],growth at 100 µM (OVCAR-3) [%],TGI (OVCAR-4 [4]) [µM],CC50 (HOP-62) [µM],growth at 0.1 µM (SNB-75) [%],TGI (BT-549) [µM],CC50 (MDA-MB-468 [5]) [µM],growth at 10 µM (Malme-3M) [%],Activity (Calf thymus DNA [6]) [%],growth at 0.01 µM (MDA-MB-468 [7]) [%],GI50 (MDA-MB-435) [µM],TGI (NCI-H460 [8]) [µM],growth at 0.1 µM (OVCAR-5) [%],also measured
COc1ccc(-c2cn3ccnc3c(-c3ccc4ncn(C5CCCCC5)c4c3)n2)cc1,95,5,86,67,8,5,> 100,0.383,17,> 100,> 100,82,3.91,> 100,51,20.8,93,0.312,> 100,90,growth at 1 µM (IGROV-1 [9]): 49%; growth at 0.1 µM (SN12C): 100%; CC50 (EKVX): > 100 µM; GI50 (HCC 2998): 2.92 µM; growth at 0.01 µM (SK-MEL-5): 98%; growth at 10 µM (786-0 [10]): -32%; CC50 (SR): > 100 µM; growth at 1 µM (SK-OV-3): 34%; growth at 10 µM (IGROV-1 [11]): 19%; growth at 10 µM (PC-3): 5%; growth at 0.01 µM (786-0 [12]): 87%; growth at 0.01 µM (HL-60 [13]): 97%; Activity (Calf thymus DNA [14]): 75%
c1ccc(Cn2cnc3ccc(-c4nc(-c5ccc6c(c5)ncn6C5CCCCC5)cn5ccnc45)cc32)cc1,113,-24,95,14,6,-41,> 100,1.89,-19,> 100,> 100,82,2.68,> 100,-10,15.3,100,2.2,5.66,89,growth at 1 µM (IGROV-1 [9]): 73%; growth at 0.1 µM (SN12C): 101%; CC50 (EKVX): > 100 µM; GI50 (HCC 2998): 1.9 µM; growth at 0.01 µM (SK-MEL-5): 101%; growth at 10 µM (786-0 [10]): 4%; CC50 (SR): > 100 µM; growth at 1 µM (SK-OV-3): 100%; growth at 10 µM (IGROV-1 [11]): 3%; growth at 10 µM (PC-3): -10%; growth at 0.01 µM (786-0 [12]): 86%; growth at 0.01 µM (HL-60 [13]): 104%; Activity (Calf thymus DNA [14]): 35%
